Measurements from ChEMBL document CHEMBL3046880, “Syntheses and herbicidal activities of novel triazolinone derivatives” (J Agric Food Chem, 2008).

What was measured:
Setaria viridis [1] = test: Herbicidal activity against Setaria viridis (green foxtail) assessed as growth inhibition at 150 g of active ingredient/ha administered using post-emergence treatment measured 15 days post treatment protocol under greenhouse conditions; type: functional
How it was run: (§1)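 Test agents were formulated as 100 g/L emulsified concentrates (DMF solvent, TW-80 emulsifier), diluted with water and sprayed postemergence on pot-grown weeds. Seeds were sown 1-3 cm deep in clay soil (pH 6.5, 1.6% organic matter, 37.3% clay, CEC […]) and grown at 15–30 °C in a greenhouse. Dicots were treated at the two-leaf stage. Untreated and DMF-treated plants served as controls. Activity was scored visually 15 days after treatment.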

[2] = Phytotoxicity against Oryza sativa (rice) plant assessed as growth inhibition at 450 g of active ingredient/ha administered using post-emergence treatment measured 30 days post treatment protocol under greenhouse conditions; type: organism-based; settings: in vivo, read-out: GI
How it was run: (§2)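 Compounds were formulated as 100 g/L emulsified concentrates in DMF with TW-80 as emulsifier, then diluted with water to the required concentration. They were applied postemergence to pot-grown plants in a greenhouse. The soil was clay, pH 6.5, with 1.6% organic matter, 37.3% clay particles and CEC 12.1 mol/kg. Sulfentrazone served as the reference control.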

Zea mays [3] = test: Phytotoxicity against Zea mays (maize) plant assessed as growth inhibition at 450 g of active ingredient/ha administered using post-emergence treatment measured 30 days post treatment protocol under greenhouse conditions; type: organism-based; settings: in vivo, other, 720 h; how it was run: as §2
Zea mays [4] = test: Phytotoxicity against Zea mays (maize) plant assessed as growth inhibition at 150 g of active ingredient/ha administered using post-emergence treatment measured 30 days post treatment protocol under greenhouse conditions; type: organism-based; settings: in vivo, other, 720 h; how it was run: as §2
[5] = Phytotoxicity against Zea mays (maize) plant assessed as growth inhibition at 75 g of active ingredient/ha administered using post-emergence treatment measured 30 days post treatment protocol under greenhouse conditions; type: organism-based; settings: in vivo, read-out: GI; how it was run: as §2
Glycine max [6] = test: Phytotoxicity against Glycine max (soybean) plant assessed as growth inhibition at 450 g of active ingredient/ha administered using post-emergence treatment measured 30 days post treatment protocol under greenhouse conditions; type: organism-based; settings: in vivo, other, 720 h; how it was run: as §2
Glycine max [7] = test: Phytotoxicity against Glycine max (soybean) plant assessed as growth inhibition at 300 g of active ingredient/ha administered using post-emergence treatment measured 30 days post treatment protocol under greenhouse conditions; type: organism-based; settings: in vivo, other, 720 h; how it was run: as §2
Glycine max [8] = test: Phytotoxicity against Glycine max (soybean) plant assessed as growth inhibition at 150 g of active ingredient/ha administered using post-emergence treatment measured 30 days post treatment protocol under greenhouse conditions; type: organism-based; settings: in vivo, other, 720 h; how it was run: as §2
[9] = Phytotoxicity against Glycine max (soybean) plant assessed as growth inhibition at 75 g of active ingredient/ha administered using post-emergence treatment measured 30 days post treatment protocol under greenhouse conditions; type: organism-based; settings: in vivo, read-out: GI; how it was run: as §2
[10] = Phytotoxicity against Oryza sativa (rice) plant assessed as growth inhibition at 150 g of active ingredient/ha administered using post-emergence treatment measured 30 days post treatment protocol under greenhouse conditions; type: organism-based; settings: in vivo, read-out: GI; how it was run: as §2
[11] = Phytotoxicity against Oryza sativa (rice) plant assessed as growth inhibition at 75 g of active ingredient/ha administered using post-emergence treatment measured 30 days post treatment protocol under greenhouse conditions; type: organism-based; settings: in vivo, read-out: GI; how it was run: as §2
Setaria viridis [12] = test: Herbicidal activity against Setaria viridis (green foxtail) assessed as growth inhibition at 75 g of active ingredient/ha administered using post-emergence treatment measured 15 days post treatment protocol under greenhouse conditions; type: functional; how it was run: as §1
Setaria viridis [13] = test: Herbicidal activity against Setaria viridis (green foxtail) assessed as growth inhibition at 37.5 g of active ingredient/ha administered using post-emergence treatment measured 15 days post treatment protocol under greenhouse conditions; type: functional; how it was run: as §1
Digitaria sanguinalis [14] = test: Herbicidal activity against Digitaria sanguinalis (hairy crabgrass) assessed as growth inhibition at 75 g of active ingredient/ha administered using post-emergence treatment measured 15 days post treatment protocol under greenhouse conditions; type: functional; how it was run: as §1
Digitaria sanguinalis [15] = test: Herbicidal activity against Digitaria sanguinalis (hairy crabgrass) assessed as growth inhibition at 37.5 g of active ingredient/ha administered using post-emergence treatment measured 15 days post treatment protocol under greenhouse conditions; type: functional; how it was run: as §1
Senna tora [16] = test: Herbicidal activity against Senna tora assessed as growth inhibition at 75 g of active ingredient/ha administered using post-emergence treatment measured 15 days post treatment protocol under greenhouse conditions; type: functional; how it was run: as §1
Senna tora [17] = test: Herbicidal activity against Senna tora assessed as growth inhibition at 37.5 g of active ingredient/ha administered using post-emergence treatment measured 15 days post treatment protocol under greenhouse conditions; type: functional; how it was run: as §1
Chenopodium album [18] = test: Herbicidal activity against Chenopodium album assessed as growth inhibition at 75 g of active ingredient/ha administered using post-emergence treatment measured 15 days post treatment protocol under greenhouse conditions; type: functional; how it was run: as §1
Chenopodium album [19] = test: Herbicidal activity against Chenopodium album assessed as growth inhibition at 150 g of active ingredient/ha administered using post-emergence treatment measured 15 days post treatment protocol under greenhouse conditions; type: functional; how it was run: as §1
Amaranthus retroflexus [20] = test: Herbicidal activity against Amaranthus retroflexus assessed as growth inhibition at 150 g of active ingredient/ha administered using post-emergence treatment measured 15 days post treatment protocol under greenhouse conditions; type: functional; how it was run: as §1
Digitaria sanguinalis [21] = test: Herbicidal activity against Digitaria sanguinalis (hairy crabgrass) assessed as growth inhibition at 150 g of active ingredient/ha administered using post-emergence treatment measured 15 days post treatment protocol under greenhouse conditions; type: functional; how it was run: as §1
Portulaca oleracea [22] = test: Herbicidal activity against Portulaca oleracea assessed as growth inhibition at 150 g of active ingredient/ha administered using post-emergence treatment measured 15 days post treatment protocol under greenhouse conditions; type: functional; how it was run: as §1
Portulaca oleracea [23] = test: Herbicidal activity against Portulaca oleracea assessed as growth inhibition at 75 g of active ingredient/ha administered using post-emergence treatment measured 15 days post treatment protocol under greenhouse conditions; type: functional; how it was run: as §1
Cerastium arvense [24] = test: Herbicidal activity against Cerastium arvense assessed as growth inhibition at 150 g of active ingredient/ha administered using post-emergence treatment measured 15 days post treatment protocol under greenhouse conditions; type: functional; how it was run: as §1
Cerastium arvense [25] = test: Herbicidal activity against Cerastium arvense assessed as growth inhibition at 75 g of active ingredient/ha administered using post-emergence treatment measured 15 days post treatment protocol under greenhouse conditions; type: functional; how it was run: as §1
Eclipta prostrata = test: Herbicidal activity against Eclipta prostrata assessed as growth inhibition at 37.5 g of active ingredient/ha administered using post-emergence treatment measured 15 days post treatment protocol under greenhouse conditions; type: functional; how it was run: as §1
Amaranthus retroflexus [26] = test: Herbicidal activity against Amaranthus retroflexus assessed as growth inhibition at 75 g of active ingredient/ha administered using post-emergence treatment measured 15 days post treatment protocol under greenhouse conditions; type: functional; how it was run: as §1
Amaranthus retroflexus [27] = test: Herbicidal activity against Amaranthus retroflexus assessed as growth inhibition at 37.5 g of active ingredient/ha administered using post-emergence treatment measured 15 days post treatment protocol under greenhouse conditions; type: functional; how it was run: as §1
Triticum aestivum = test: Phytotoxicity against Triticum aestivum (wheat) plant assessed as growth inhibition at 300 g of active ingredient/ha administered using post-emergence treatment measured 30 days post treatment protocol under greenhouse conditions; type: organism-based; settings: in vivo, other, 720 h; how it was run: as §2
Brassica napus [28] = test: Phytotoxicity against Brassica napus (oilseed rape) assessed as growth inhibition at 300 g of active ingredient/ha administered using post-emergence treatment measured 30 days post treatment protocol under greenhouse conditions; type: organism-based; settings: in vivo, other, 720 h; how it was run: as §2
Brassica napus [29] = test: Phytotoxicity against Brassica napus (oilseed rape) assessed as growth inhibition at 450 g of active ingredient/ha administered using post-emergence treatment measured 30 days post treatment protocol under greenhouse conditions; type: organism-based; settings: in vivo, other, 720 h; how it was run: as §2

CCS(=O)(=O)Nc1cc(-n2nc(C)n(Cc3ccccc3/C(=N\OC)C(=O)OC)c2=O)c(F)cc1Cl
growth inhibition (GI) (Setaria viridis [1]): 50%
inhibition at 720 h [2]: 10%
Activity (Zea mays [3]): Toxic
Activity (Zea mays [4]): Toxic
inhibition at 720 h [5]: 40%
Activity (Glycine max [6]): Toxic
Activity (Glycine max [7]): Toxic
Activity (Glycine max [8]): Toxic
inhibition at 720 h [9]: 60%
inhibition at 720 h [10]: 0%
inhibition at 720 h [11]: 0%
growth inhibition (GI) (Setaria viridis [12]): <50%
growth inhibition (GI) (Setaria viridis [13]): <50%
growth inhibition (GI) (Digitaria sanguinalis [14]): 50%
growth inhibition (GI) (Digitaria sanguinalis [15]): 50%
growth inhibition (GI) (Senna tora [16]): >80%
growth inhibition (GI) (Senna tora [17]): 50%
growth inhibition (GI) (Chenopodium album [18]): >80%
growth inhibition (GI) (Chenopodium album [19]): >80%
growth inhibition (GI) (Amaranthus retroflexus [20]): 100%
growth inhibition (GI) (Digitaria sanguinalis [21]): 50%
growth inhibition (GI) (Portulaca oleracea [22]): 100%
growth inhibition (GI) (Portulaca oleracea [23]): 100%
growth inhibition (GI) (Cerastium arvense [24]): 100%
growth inhibition (GI) (Cerastium arvense [25]): 100%
growth inhibition (GI) (Eclipta prostrata): >80%
growth inhibition (GI) (Amaranthus retroflexus [26]): >80%
growth inhibition (GI) (Amaranthus retroflexus [27]): >80%
Activity (Triticum aestivum): Toxic
Activity (Brassica napus [28]): Toxic
Activity (Brassica napus [29]): Toxic
